Measurements from different studies.
Compare with care: the assays were run in different laboratories.
Cell line: MCF7
Observed: cell growth or viability

| SMILES | test | conditions | IC50 |
| --- | --- | --- | --- |
| FC(F)(F)c1cccc(Nc2ncnc3ccc(Nc4ccccc4)cc23)c1 | MTT | 24 h | 11.4 µM |
| CC1(C)CC[C@]2(C(=O)O)CC[C@]3(C)C(=CC[C@@H]4[C@@]5(C)CC[C@H](O)C(C)(C)[C@@H]5CC[C@]43C)[C@@H]2C1 | MTT | 48 h | > 100 µM |
| C[C@H]1O[C@@H](n2cc(F)c(=O)[nH]c2=O)[C@H](O)[C@@H]1O | CCK-8 | 48 h | > 50 µM |
| COc1cccc(C(c2c(N)nc(SCC(N)=O)[nH]c2=O)c2c(N)nc(SCC(N)=O)[nH]c2=O)c1 | MTT | 72 h | > 100 µM |
| COc1cc2ncnc(Nc3ccc(F)c(Cl)c3)c2cc1NC(=O)N/N=C/c1cccn1CCCN(C)C | MTT | 72 h | 1.26 µM |
| COc1ccc(-c2nn(-c3ccc(S(C)(=O)=O)cc3)cc2C=N/N=c2\[nH]c(-c3ccc([N+](=O)[O-])cc3)cs2)cc1 | MTT | 48 h | 2.15 µM |
| COc1c2c(cc3c1OCO3)[C@]13C=C[C@H](OC)C[C@H]1N(C2)C[C@H]3OC(=O)c1cccc(C)c1 | WST-1 | – | > 10 µM |
| C=CCn1c(-c2ccc(Cl)cc2)nc2ccc(C)cc21 | MTT | – | 22.2 µM |
| O=S(=O)(NN=Cc1cn(CCN2CCOCC2)c2ccccc12)c1cccc2ncccc12 | MTT | 48 h | 79.1 µM |
| O=c1c(O)c(-c2ccc(O)cc2)oc2cc(O)cc(O)c12 | WST-1 | 48 h | 27.2 µM |
| Cc1ccc(S(=O)(=O)NN=Cc2cn(CCN3CCOCC3)c3ccccc23)cc1 | MTT | 48 h | 61.1 µM |
| O=[N+]([O-])c1ccc(-c2csc(Nc3ccc4c(O)ncnc4c3)n2)cc1 | MTT | – | 3.09 µM |
| O=[N+]([O-])c1ccc(-c2nc3ccccc3n2Cc2ccccc2)cc1 | MTT | – | 9.56 µM |
| O=c1cc(-c2ccc(O)c(O)c2)oc2cc(O)cc(O)c12 | WST-1 | 48 h | 13.4 µM |
| Cc1ccc2nc(-c3cc(Br)ccc3O)[nH]c2c1 | MTT | 48 h | 4.37 µM |
| CC(C)C[C@H](NC(=O)[C@H](Cc1ccccc1)NC(=O)c1cnccn1)B(O)O | ATP luminescence | – | 0.0088 µM |
| FC(F)(F)c1cccc(Nc2ncnc3ccc(-c4ccsc4)cc23)c1 | MTT | 24 h | 4.39 µM |
| COc1cc2c(Nc3ccc(NC(=O)c4ccccc4)cc3)ncnc2cc1OCCCN1CCOCC1 | MTS | 48 h | 3.1 µM |
| COc1cccc2c1C(=O)c1c(O)c3c(c(O)c1C2=O)C[C@@](O)(C(=O)CO)C[C@@H]3O[C@H]1C[C@H](N)[C@H](O)[C@H](C)O1 | MTT | 48 h | 964 ng/mL |
| O=C(NC(=S)NC1CCCCC1)c1ccc2ccccc2c1 | – | 48 h | 5.22 µM |
| CCN(CC)CCn1cccc1/C=N/NC(=O)Nc1cc2c(Nc3ccc(F)c(Cl)c3)ncnc2cc1O[C@H]1CCOC1 | MTT | 72 h | 1.28 µM |
| CS(=O)(=O)c1ccc(-n2cc(/C=N/N=c3\[nH]c(-c4ccc([N+](=O)[O-])cc4)cs3)c(-c3ccc([N+](=O)[O-])cc3)n2)cc1 | MTT | 48 h | 10.1 µM |
| O=C(Nc1nnnn1C1CCCCC1)c1ccc2ccccc2c1 | – | 48 h | 2.38 µM |
| F[B-](F)(F)F.[Fe+3].c1cc[cH-]c1.c1cc[cH-]c1 | MTT | – | 150 µM |

| SMILES | test | conditions | IC50 |
| --- | --- | --- | --- |
| COc1cc(/C=C/C(=O)c2ccc(NC(=O)c3ccccc3CN3C(=O)c4ccccc4C3=O)cc2)cc(OC)c1OC | MTT | 72 h | 1.88 µM |
| Cc1ccc2nc(-c3ccccc3Cl)[nH]c2c1 | MTT | 48 h | > 100 µM |
| c1cnc2c(c1)ccc1cccnc12 | MTT | 48 h | > 50 µM |
| Cc1ccc(-c2csc(Nc3ccc4c(O)ncnc4c3)n2)cc1 | MTT | – | 6.28 µM |
| COc1cc2ncnc(Nc3ccc(F)c(Cl)c3)c2cc1NC(=O)N/N=C/c1cccn1CCN1CCCCC1 | MTT | 72 h | 2.18 µM |
| c1cncc(-c2nc3ccccc3[nH]2)c1 | MTT | 48 h | > 100 µM |
| O=S(=O)(NN=Cc1cn(CCN2CCOCC2)c2ccccc12)c1ccc2ccccc2c1 | MTT | 48 h | 29.9 µM |
| CCN(CC)C/C=N/NC(=O)Nc1cc2c(Nc3ccc(F)c(Cl)c3)ncnc2cc1O[C@H]1CCOC1 | MTT | 72 h | 2.34 µM |
| Oc1c(I)cc(Cl)c2cccnc12 | MTT | 48 h | 50.2 µM |
| Oc1ncnc2cc(Nc3nc(-c4ccc(F)cc4)cs3)ccc12 | MTT | – | 3.71 µM |
| CC(C)NCC(O)COc1ccccc1-c1ccccc1OCC(O)CNC(C)C (stereo not drawn) | MTT | 72 h | > 75 µM |
| O=C(N/N=C/c1cccn1CCN1CCCC1)Nc1cc2c(Nc3ccc(F)c(Cl)c3)ncnc2cc1O[C@H]1CCOC1 | MTT | 72 h | 1.2 µM |
| Cc1ccc2nc(-c3ccc([N+](=O)[O-])cc3)n(Cc3ccccc3)c2c1 | MTT | – | 7.86 µM |
| COc1cc(/C=N/c2nc(SC)nn2-c2ccc(C(=O)O)cc2)ccc1O | MTT | – | 29.4 µM |
| O=C(NC(=S)NCc1ccccc1)c1ccc2ccccc2c1 | – | 48 h | 4.99 µM |
| COC(=O)c1ccc(-n2nc(SC)nc2N)cc1 | MTT | – | 23.4 µM |
| O=C(/N=C1\SCC(=O)N1C1CCCCC1)c1ccc2ccccc2c1 | – | 48 h | 7.96 µM |
| COc1cccc(-c2nc3ccccc3n2Cc2ccccc2)c1 | MTT | – | 24.8 µM |
| COc1cc2ncnc(Nc3ccc(F)c(Cl)c3)c2cc1NC(=O)N/N=C/c1cccn1CCN1CCCC1 | MTT | 72 h | 2.45 µM |
| CC(=O)OC[C@H]1O[C@@H]([S-])[C@H](OC(C)=O)[C@@H](OC(C)=O)[C@@H]1OC(C)=O.CCP(CC)CC.[Au+] | resazurin | – | 5.2 µM |
| O=C(CCl)Nc1ccc2c(Nc3cccc(C(F)(F)F)c3)ncnc2c1 | MTT | 24 h | 7.78 µM |
| COc1cc2ncnc(Nc3ccc(F)c(Cl)c3)c2cc1NC(=O)N/N=C/CN1CCOCC1 | MTT | 72 h | 7.43 µM |
| Cc1ccc2nc(-c3cccnc3)[nH]c2c1 | MTT | 48 h | 51.1 µM |
| CSc1nc(NC(=S)NCCc2ccccc2)n(-c2ccc(C(=O)O)cc2)n1 | MTT | – | 15.6 µM |
